Measured values from the EternaBench riboswitch data.

Tested on: MS2 coat protein
Assay: apparent Kd, MS2 coat protein; higher = weaker binding; RNA-MaP array; FMN 200 µM where present
How it was run: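 Designs were transcribed by stalled E. coli RNA polymerase on Illumina sequencing-chip clusters. They were titrated with SNAP-549-labelled MS2 coat protein from 0.7 or 1.5 nM, doubling to 3 µM, in 100 mM Tris-HCl pH 7.5, 80 mM KCl, 4 mM MgCl2, BSA, DTT, yeast tRNA and Tween-20, without and then with constant ligand. The apparent Kd is the median of filtered per-cluster fits after normalisation of green signal to red-channel RNA signal and control-cluster median Fmax.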

[1] = designed as: OFF switch for flavin mononucleotide, no ligand
[2] = ligand present: flavin mononucleotide, designed as: OFF switch for flavin mononucleotide
[3] = designed as: ON switch for flavin mononucleotide, no ligand
[4] = ligand present: flavin mononucleotide, designed as: ON switch for flavin mononucleotide

Row | Sequence | apparent Kd [1] [nM] | apparent Kd [2] [nM] | apparent Kd [3] [nM] | apparent Kd [4] [nM]
1 | GCUGACGAUGUAGGAUAUCUCGACGAUAAGUCGAGAGAAGGACAUGAGGAUCACCCAUGUACUCAAACGUCAGCGAGGAAACUC | 18.7 | 27.6 | – | –
2 | UUUGUCAUCGAGAAGGCCUCAACAUGAGGAUCACCCAUGUUGUAAUAUGGGAGGAUAUCGAUGAUACAGCUACGUUUCGUAAAA | – | – | 20 | 5.58
3 | AAUAUGUUGCAGAAGGUUAUAUUUAUUUAGUACCUCAUGACAUGAGGAUCACCCAUGUUAAUGUUGAAGGAUAUGCAAUAUAUU | 14.1 | 13.6 | – | –
4 | GUGUGCUGAGGAUAUACACAGGAAUAGAAGAUAAGAUAAUCACAUGAGGAUCACCCAUGUAGAAGGCAGAGUGU | 15.2 | 17.3 | – | –
5 | CACUCGUGUCUAGGAUAUGAGUGACAAGCGCGAGAUUUUCUCGGCGCUAGCUCAGAAGGAGACAUGAGGAUCACCCAUGUAAGG | 162 | 12 | – | –
6 | UACCUAUUUAUGGUAUUUCAAUAUGAGGAUAUCAUUUAUUUAUACAUGAGGAUCACCCAUGUUACUGAGAAGGCAUAUUUAAUA | – | – | 11.4 | 6.01
7 | AGGUCACAUGAGGAUCACCCAUGUCAGGAUAUCGUCACUGGAGCUGCGGCUCCAGUGACGAGAAGGGAUAAUUA | 45.5 | 70.5 | – | –
8 | GCCGAUUAAGUGAGGAUAUACCUAUGGAUACAUAGGUAGAAGGCACAUGAGGAUCACCCAUGUUCCUCAUCGGC | 16.8 | 132 | – | –
9 | AUCAGCUCGUCAGGAUAUACGUCACUGCGUCAGCAGUGCGGUAAGAUCACAUGAGGAUCACCCAUGUAGAAGGGACGAGCUGAU | 6.4 | 20.1 | – | –
10 | UUAAUGAAGUAAGGAUAUACAUGAGGAUUUCUCGUAGAAGGUACUAUACAUGAGGAUCACCCAUGUGCCGGUCAGAAGACUGGA | – | – | 433 | 274
11 | ACAUGCGGAUGAGGAUAUUCAUUCAUGAGGAUAGAAGAAGGCAUACAUGAGGAUCACCCAUGUAUACGCAUGAGGAUCCCUUAU | 24.8 | 32.7 | – | –
12 | AAUAUGUUGCAGAAGGUUAUUUUUAUAACGAUCCACUUGACAUGAGGAUCACCCAUGUAAUUGAUGAAGGAUAUGCAAUAUAUU | 6.69 | 6.69 | – | –
13 | AGCUAGUCAGGAUAUACGCGAACGAACGAAGCAGUGAAGGGACAUGAGGAUCACCCAUGUAGAAGGGACUAGCA | 27.1 | 53.7 | – | –
14 | UACAUGAGGAUCACCCAUGUUUUGUCGUGUAUGGUAUUUAUCUAGGAUAUCAAUGUAUUUAUUUAUGAGAAGGAGAAUAUUAAU | 41.1 | 39.3 | – | –
15 | ACCUCACAUGAGGAUCACCCAUGUCAGGAUAUACCCAAAGCUGCGAAAAUAUCCAGCUGUAGAAGGGACAGGCU | 13.9 | 16.1 | – | –
16 | ACGACGAAAGUCGAACGAUGUAGCAGAAGGACAUGAGGAUCACCCAUGUCAGCUGUGAAAACCAUGUAGGAUAUGCUACAUCGA | 38.5 | 291 | – | –
17 | GCUAGUAUUGCAGGAUAUUGUAAUUUAUUAUUUCAAGAAGGGCAUUACAUGAGGAUCACCCAUGUCAUCCUAUGGUUUACUAGC | 9.2 | 19.9 | – | –
18 | UGGCUACAUGAGGAUCACCCAUGUCAGGAUAUGCCGUUAAAUUAACAUCAACGUACGGGUAGAAGGGACUGCGU | 24.3 | 23 | – | –

Row | Sequence | apparent Kd [1] [nM] | apparent Kd [2] [nM] | apparent Kd [3] [nM] | apparent Kd [4] [nM]
19 | AUAAUGUAAGGAUAUCAGUCGACUAGCUGCGGCUAGUCGACUGAGAAGGUACAUGAGGAUCACCCAUGUGUUUC | 40.9 | 183 | – | –
20 | UGAUCUUGUGUUAGGAUAUGCUGGUUUUUUUUUCAGCAGAAGGGACAUGAGGAUCACCCAUGUUCUCUCUUUUU | 12.8 | 17.3 | – | –
21 | GAUGCAUAUGAGAAGGCGAUCAUGAAACAUGAUCGAGGAUAUCAUGUAAACAUGAGGAUCACCCAUGUAUGGGUAAAGUGCAUC | – | – | 392 | 27.7
22 | GAUCCUUCUGUUAGGAUAUGCUUUGGGCUUCCGCAGUAGAAGGAACAUGAGGAUCACCCAUGUCCGAUGCCGUC | 74.6 | 101 | – | –
23 | UCCUUGGAAGGAUAUCGAUAGGCUUACAUGAGGAUCACCCAUGUUGGGAUGUCUUUCUGUCGAGAAGGUUCGUUUU | 19.7 | 21.4 | – | –
24 | AUACACACGACAGGAUAUGGAAUGUAAGCUCAGAGACAUGAGGAUCACCCAUGUACCUGUCUUGCCCAGAAGGGUCGCAAAAGA | – | – | 327 | 64.5
25 | GCUGGACGUCGAGGAUAUGGGUGUGCGAGUCUUGGCACUGGACAUGAGGAUCACCCAUGUCGCUUCCAGAAGGCGACGUCCCUA | – | – | 35.1 | 6.55
26 | UGUCCAUAGCAGAAGGACAUGUAUAAUCAUGAAAACAUGAGGAUCACCCAUGUAGGAUAUGCUAUGGACUAAGAGCGAAAGCUC | 19.9 | 297 | – | –
27 | UAGAUGGGAGGAUAUACGUAGAUGCAGGUUCGUGUGGUGCUACAUGAGGAUCACCCAUGUAGAAGGCCCGUCUU | 14.8 | 48.9 | – | –
28 | AAUUAUUGAUGAGGAUAUUGUGGUGAAACACGACAAGAAGGCAUUAUUCACAUGAGGAUCACCCAUGUGAGCCUGAUGCAUAUA | 14.5 | 13.9 | – | –
29 | CUUUUGUGAGGAUAUCAGUAGUAAAUUAAUAAAAUUACUACUGAGAAGGCACAUGAGGAUCACCCAUGUUCCUC | 42.6 | 285 | – | –
30 | CUUAUGUGAGGAUAUCAGUAGUGAUACGAUAGUAUUACUGCUGAGAAGGCACAUGAGGAUCACCCAUGUUCCUU | 26.1 | 51.9 | – | –
31 | AGAGAGAGCACAGGAUAUCCGCACACAUGCAGCGGAGAAGGGUGACCUUUUUGCACAUGAGGAUCACCCAUGUCCAGCACCACG | – | – | 25.7 | 13.3
32 | GGAUCGAGUGUGAGGAUAUACCACUGGAUACAGUGGUAGAAGGCACAUGAGGAUCACCCAUGUCCUUACGAUCC | 81.4 | 436 | – | –
33 | UGGUACUAGGGAGGAUAUGGGAAGAUACAUGAGGAUCACCCAUGUAUAAGAAUGCCGAGAGGCAACUAGAAGGCCCUAGUACCU | – | – | 10.8 | 5.48
34 | UUCAGCGAUCAAGGAUAUCUAUAAACAUGAGGACAUGAGGAUCACCCAUGUUGAUCACCCAUGUAGGAGAAGGUGAACAUGAGG | – | – | 81.8 | 29.8
35 | CCGGCUUAGUAGGAUAUAGGAGUCGAUAGACACCUAGAAGGACUAACAUGAGGAUCACCCAUGUGUCCUACCGG | 14.3 | 29.3 | – | –
36 | AUCCACCGCACGGACACGUCGAGUCAGGAUAUACAUGAGGAUCACCCAUGUGAAGGCCGGCUCAUGUAGAAGGGACAGGCGUUG | 10.4 | 22.5 | – | –
